{"data": "Measurements collected from several papers", "Htr2a": "5-hydroxytryptamine receptor 2A (Htr2a, Mus musculus, UniProt P35363)", "Short transient receptor potential channel 5": "Short transient receptor potential channel 5 (Mus musculus, UniProt Q9QX29)", "note": "Compare with care: the assays were run in different laboratories."}
{"SMILES": "COc1cc(CCN)c(OC)cc1C#N", "target": "Htr2a", "test": "G protein activation, agonist, BRET", "endpoint": "EC50", "value": "0.32 µM"}
{"SMILES": "CNCCCN1c2ccccc2CCc2ccccc21", "target": "Short transient receptor potential channel 5", "test": "ion current, inhibitor, patch clamp", "endpoint": "IC50", "value": "10.3 µM"}
{"SMILES": "CN1CC[C@@]2(C)c3cc(OC(=O)Nc4ccccc4)ccc3N(C)[C@@H]12", "target": "Aldehyde dehydrogenase, mitochondrial (ALDH2, Homo sapiens, UniProt P05091)", "test": "enzyme activity, inhibitor, fluorescence", "endpoint": "IC50", "value": "< 10 µM"}
{"SMILES": "Cc1ccc(OCC(=O)N[C@@H](Cc2c[nH]c3ccccc23)C(=O)OC(C)C)cc1", "target": "Cytochrome P450 3A4 (CYP3A4, Homo sapiens, UniProt P08684)", "test": "enzyme activity, inhibitor", "test system": "human, liver microsomes", "conditions": "30 min, midazolam probe", "endpoint": "IC50", "value": "> 50 µM"}
{"SMILES": "CN(C)CCCN1c2ccccc2CCc2ccccc21", "target": "Short transient receptor potential channel 5", "test": "ion current, inhibitor, patch clamp", "endpoint": "IC50", "value": "11.7 µM"}
{"SMILES": "COc1cc2c(cc1OC)CN(CCc1ccc(NC(=O)c3cccc4c(=O)c5cccc(OC)c5[nH]c34)cc1)CC2", "target": "Beta-3 adrenergic receptor (ADRB3, Homo sapiens, UniProt P13945)", "test": "cell-free assay", "endpoint": "Ki", "value": "> 10 µM"}
{"SMILES": "CC(=O)c1c(C)c2cnc(Nc3ccc(C4CCN(CCS(C)(=O)=O)CC4)cn3)nc2n(C2CCCC2)c1=O", "target": "Cytochrome P450 1A2 (CYP1A2, Homo sapiens, UniProt P05177)", "test": "enzyme activity, inhibitor", "test system": "human, liver microsomes", "endpoint": "IC50", "value": "> 10 µM"}
{"SMILES": "COc1cc(CCNC(C)c2ccccc2O)c(OC)cc1Br (centres unmarked)", "target": "Htr2a", "test": "G protein activation, agonist, BRET", "endpoint": "EC50", "value": "0.00094 µM"}
